Bioassay records as filed in PubChem.
MBD2 DNA inh = inhibitors of human MBD2 binding to methylated oligonucleotide | Q9UBB5 | inhibition, % at 4.4 µM | AID 686964 | actives 0.31% (n = 370,000) | TR-FRET; in the data active = inhibition above about 13%
LEDGF integ inh = blocks HIV-1 LEDGF/p75-dependent DNA integration | actives 0.64% (n = 370,000) | TR-FRET IN-LEDGF/p75 DNA integration, Eu/Cy5 | inhibition, % at 3.7 µM;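 active = inhibition above the screen-wide mean plus 3 SD, cut at about 13% in these data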;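 note: signal is the Cy5 over europium emission ratio at 671 and 618 nm; 0% = plate median of compound wells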
TDP2 inh = blocks human TDP2 phosphodiesterase activity | O95551 | recombinant TDP2, T5PNP hydrolysis, p-nitrophenol absorbance 415 nm | inhibition, % at 12.8 µM | actives 0.34% (n = 370,000);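 active = inhibition above the mean of all tested compounds plus 3 SD, set per campaign, cut at about 25% in these data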;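 note: 0% = DMSO with enzyme and 100% = buffer with substrate but no TDP2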
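Assay system: Recombinant human TDP2 | Quantity: 120 nM TDP2 per well | Incubation: 2 h at 37 °C | Signal: Epi absorbance | Evaluation: Percent inhibition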
UHRF1 binding = human UHRF1 methylated DNA binding inhibitors. Q96T88. UHRF1 binding to methylated oligo, TR-FRET. inhibition, % at 4.4 µM. actives 0.75% (n = 370,000). AID 687016; in the data active = inhibition above about 21%;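 note: UHRF1 SRA domain binding a hemimethylated CpG hairpin DNA probe; 0% = median of test compound wells and 100% = reference inhibitor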
Target sequence (Q96T88 whole entry, looked up, the tested form may be a part): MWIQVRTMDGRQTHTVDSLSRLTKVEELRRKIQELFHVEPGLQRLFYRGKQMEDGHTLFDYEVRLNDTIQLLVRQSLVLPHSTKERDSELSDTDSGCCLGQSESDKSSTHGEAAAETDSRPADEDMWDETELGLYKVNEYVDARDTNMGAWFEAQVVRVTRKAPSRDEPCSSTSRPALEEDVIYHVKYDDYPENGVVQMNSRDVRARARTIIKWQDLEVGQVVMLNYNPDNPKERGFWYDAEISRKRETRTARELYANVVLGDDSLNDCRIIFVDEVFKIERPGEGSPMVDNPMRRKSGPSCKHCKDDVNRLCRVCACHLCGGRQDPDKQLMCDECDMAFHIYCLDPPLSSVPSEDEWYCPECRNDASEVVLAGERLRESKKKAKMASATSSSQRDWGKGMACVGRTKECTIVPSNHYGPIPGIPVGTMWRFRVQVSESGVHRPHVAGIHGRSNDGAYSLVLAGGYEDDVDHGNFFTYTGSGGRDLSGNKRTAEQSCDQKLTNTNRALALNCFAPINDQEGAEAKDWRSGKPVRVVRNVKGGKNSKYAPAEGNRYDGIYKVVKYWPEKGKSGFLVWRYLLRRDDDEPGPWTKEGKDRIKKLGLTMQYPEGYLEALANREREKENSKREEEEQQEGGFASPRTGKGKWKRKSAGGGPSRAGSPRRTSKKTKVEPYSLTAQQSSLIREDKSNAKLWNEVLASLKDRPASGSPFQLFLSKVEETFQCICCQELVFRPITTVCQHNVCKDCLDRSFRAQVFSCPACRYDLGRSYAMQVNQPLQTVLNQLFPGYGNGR
UHRF1 ctr MBD2 = counter-screen for MBD2 inhibitors: human UHRF1 methylated DNA binding inhibitors; inhibition, % at 4.4 µM; UHRF1 binding to methylated oligonucleotide, TR-FRET; shares compounds with MBD2 DNA inh; AID 720530; actives 25% (n = 1,000); in the data active = inhibition above about 21%;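 note: UHRF1 SRA domain binding a labeled hemimethylated CpG hairpin DNA; 0% = vehicle only and 100% = reference inhibitor with vehicle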
MBD2 confirm = confirmation of human MBD2-DBD methylated oligonucleotide binding inhibitors | shares compounds with MBD2 DNA inh | TR-FRET MBD2-DBD binding to methylated oligonucleotide | inhibition, % at 4.4 µM | actives 26% (n = 1,000)
TDP2 inh conf = confirmation of human TDP2 inhibitors; shares compounds with TDP2 inh; recombinant human TDP2, absorbance read-out; inhibition, % at 12.8 µM; actives 22% (n = 1,100); AID 743263; in the data active = inhibition above about 25%;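 note: 0% = vehicle with enzyme and 100% = no enzyme buffer only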
IN multimer act = counter-screen for LEDGF/p75 integration inhibitors: HIV-1 integrase multimerization activators. activation, % at 7.7 µM. shares compounds with LEDGF integ inh. actives 17% (n = 2,000). TR-FRET HIV-1 integrase multimerization, biochemical; in the data active = activation above about 8.9%
TR-FRET interf = TR-FRET optical interference, LEDGF/p75 integration counter-screen. shares compounds with LEDGF integ inh. inhibition, % at 7.7 µM. 2,000 tested, under 10 active. TR-FRET optical interference counterscreen, HIV-1 IN multimerization;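 active = inhibition above the mean over all tested compounds plus 3 SD, which no compound reached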;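 note: 0% = integrase with antibodies and DMSO and 100% = antibodies without integrase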
LEDGF integ conf = LEDGF/p75-dependent HIV-1 integration inhibition, confirmation; shares compounds with LEDGF integ inh; TR-FRET LEDGF/p75-dependent HIV-1 integration, biochemical; inhibition, % at 3.7 µM; actives 36% (n = 2,000)
Starred values were filed as active, the others as inactive; / = no result given. Most compounds without a hit are left out; they make up all but 1.6% or so of the library. Cut-off read from the data, not from the text of the source, unless noted: active = inhibition above about 14%; inactive = the rest.

SMILES | MBD2 DNA inh | LEDGF integ inh | TDP2 inh | UHRF1 binding | UHRF1 ctr MBD2 | MBD2 confirm | IN multimer act | TR-FRET interf | LEDGF integ conf | others
COc1cc(C(=O)NC2CCCCN(Cc3cccc(C(F)(F)F)c3)C2=O)cc(OC)c1OC (stereo not drawn) | 3 | -3 | 3 | 0 | / | / | / | / | /
C[C@H]1CN(c2ccc(N3CCN(C(=O)OC(C)(C)C)C[C@@H]3C)cc2C#N)CCN1Cc1ccccc1 | 0 | 2 | -8 | 1 | / | / | / | / | /
COc1ccc(-c2nnn3c2Cn2c4ccccc4c(=O)n2[C@@H](C(C)C)C3)cc1 | 9 | -5 | 1 | 2 | / | / | / | / | /
CCCCn1c(N)c(N(CC(C)C)C(=O)c2ccc(COc3ccccc3)o2)c(=O)[nH]c1=O | 3 | 0 | 8 | 0 | / | / | / | / | /
CC1=NN(c2cccc(C(=O)O)c2)C(=O)/C1=C\C=C\c1ccco1 | 70* | 78* | 22 | 94* | 94* | 56* | 46* | -232 | 72*
O=C(COC(=O)/C=C/c1ccco1)Nc1ncc(C(F)(F)F)cc1Cl | 14* | 31* | 2 | 55* | 27* | 9 | 4 | -20 | 14*
CC(=O)CC[C@@H]1CC[C@]2(CCCN(C(=O)c3ccc4ccccc4n3)C2)O1 | -10 | -1 | -6 | -1 | / | / | / | / | /
CN1OC[C@@H]2CN(C(=O)c3ccc(C#N)cc3)[C@H](c3cccc(Br)c3)C[C@@H]21 | -4 | 5 | 3 | 4 | / | / | / | / | /
Cc1ccc(S(=O)(=O)N2CCCCC2)cc1NC(=O)COC(=O)C1CC1 | 2 | -7 | 0 | 0 | / | / | / | / | /
CC(=O)c1cc(-c2ccc(-c3cc(C(=O)O)c4ccccc4n3)cc2)c(=O)n2c1CCC2 | 4 | -3 | -5 | 1 | / | / | / | / | /
O=C1/C(=C/C=C/c2ccco2)SC(=S)N1c1ccc(O)cc1 | 41* | 76* | 26* | 87* | 20 | 6 | 19* | -67 | 73* | TDP2 inh conf=14
CCOc1ccc(NC(=O)CN(C)C(=O)c2cc3c(s2)CCC3)cc1OCC | 17* | 16* | -1 | 27* | 24* | 20* | 14* | -69 | 18*
Cc1ccnc(N2CCCC(C(=O)Nc3nnc(C)s3)C2)n1 (stereo not drawn) | 0 | -1 | 4 | -1 | / | / | / | / | /
CC1=NN(c2ccccc2)C(=O)C1C=Nc1ccc(N(C)C)cc1 (stereo not drawn) | 11 | 60* | 32* | 32* | / | / | 6 | -28 | 9 | TDP2 inh conf=8
C=CCN(CC#Cc1ccccc1)Cc1ccc(OC)cc1OC | 0 | -1 | 1 | -2 | / | / | / | / | /
Cc1[nH]n(-c2ccccc2)c(=O)c1C(c1ccc(C(=O)O)cc1)c1c(C)[nH]n(-c2ccccc2)c1=O | 20* | 34* | 99* | 20 | 11 | 2 | 6 | -20 | 14* | TDP2 inh conf=25*
COC(=O)N/N=C/c1ccc(OC(=O)/C=C/c2ccco2)cc1 | -6 | 5 | -2 | 0 | / | / | / | / | /
COC(=O)[C@]12C[C@H](CC(=O)N3CCCC3)C(=O)N(Cc3ccco3)C1=C[C@H](C(C)C)O[C@@H]2C1CC1 | -2 | -1 | 10 | -1 | / | / | / | / | /
COc1ccc(S[C@]2(C(=O)N(C)C)CC(=O)N(c3ccsc3)[C@@H]2c2ccc(OC)cc2)cc1 | -4 | -2 | -5 | 0 | / | / | / | / | /
COCCCN1CCC2(CCC(c3ccccc3)CC2)C1=O (stereo not drawn) | -10 | -1 | -4 | -4 | / | / | / | / | /
CCCCn1nnnc1C1(C)CCC(=O)N1CCCn1ccnc1 (stereo not drawn) | 14* | 16* | 7 | 17 | 17 | 16* | 4 | -13 | 7
CC12CCC(C(=O)N(CCCCN3CCN(Cc4ccccc4)CC3)C1=O)C2(C)C (stereo not drawn) | 1 | -3 | 15 | -1 | / | / | / | / | /
O=C1CCCC2=C1C(c1ccco1)Nc1ccc3ccccc3c12 (stereo not drawn) | 22* | 33* | -10 | 50* | 48* | 21* | 4 | -19 | 53*
O=c1oc2c(-c3ccc([N+](=O)[O-])cc3)cc(O)cc2s1 | 21* | 25* | 18 | 30* | 10 | 7 | 1 | -4 | -4
Cc1c(CC(=O)NCC(=O)O)c(=O)oc2cc3oc4c(c3cc12)CCCC4 | -2 | -1 | -6 | -3 | / | / | / | / | /
SMILES | MBD2 DNA inh | LEDGF integ inh | TDP2 inh | UHRF1 binding | UHRF1 ctr MBD2 | MBD2 confirm | IN multimer act | TR-FRET interf | LEDGF integ conf | others
CC1(C)CCCN(C(=O)c2coc(=O)c(Br)c2)C1 | 18* | 22* | 7 | 62* | 101* | 65* | 16* | -83 | 65*
COc1cc(C)c2c(c1C=O)Oc1c(c(C)c(O)c3c1C(O)OC3=O)OC2=O (stereo not drawn) | 31* | 90* | -4 | 65* | 24* | 9 | 1 | -3 | 92*
Cc1ccc(C)n1C(CC(=O)O)c1ccc(C#N)cc1 (stereo not drawn) | 27* | 47* | -4 | 95* | 11 | 5 | 2 | -6 | 13
O=C(CCCN1C(=O)/C(=C\c2ccco2)SC1=S)Nc1ccc(O)cc1C(=O)O | 27* | 63* | 29* | 93* | 45* | 16* | / | / | / | TDP2 inh conf=-8
Cc1nn2c(-c3ccc(S(=O)(=O)N4CCN(CCO)CC4)o3)nnc2c2ccccc12 | 16* | 2 | 4 | 13 | 3 | 5 | / | / | /
O=C(/C=C/c1ccco1)NC(=S)Nc1ccc(C(=O)O)cc1 | 48* | 63* | 40* | 87* | 75* | 30* | 37* | -133 | 53* | TDP2 inh conf=20
COC(=O)C1CCN(C(=O)c2cc(-c3ccco3)nc3ccccc23)CC1 | 22* | 28* | -2 | 40* | 30* | 22* | 15* | -74 | 49*
O=C(C1CCCN(S(=O)(=O)c2ccccc2F)C1)N1CCN(Cc2ccccc2)CC1 (stereo not drawn) | 2 | 1 | 6 | 1 | / | / | / | / | /
N#Cc1c(-c2ccccc2)cc(-c2ccc(O)cc2)nc1N | -2 | 3 | 29* | -2 | / | / | / | / | / | TDP2 inh conf=-5
Cc1[nH]n(-c2ccccc2)c(=O)c1C(c1cccc([N+](=O)[O-])c1O)c1c(C)[nH]n(-c2ccccc2)c1=O | 21* | 26* | 84* | 24* | 4 | 0 | 8 | -41 | 1 | TDP2 inh conf=3
CN(C)C=Nc1ncc2c3ccccc3n(CCN(C)C)c2c1C#N | 1 | -2 | 5 | 2 | / | / | / | / | /
C=CCN1[C@H](CO)[C@H](c2ccc(C#CC3(O)CCCC3)cc2)[C@@H]1C#N | 14* | 3 | 10 | 19 | 5 | 11 | / | / | /
